Reference: ChEMBL document CHEMBL2062373, “Discovery of pyrroloaminopyrazoles as novel PAK inhibitors” (J Med Chem, 2012)

Tests used:
Mus musculus [1] = experiment: Free dug level in mouse xenografted with human M24 cells at 15 mg/kg, po BID for 15 days; type: ADME, organism-based; set-up: dose 15 mg/kg, route oral; settings: in vivo, 360 h
How it was run: (§1)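 The read-out is free drug exposure, reported as unbound average concentration (free Cave) in nM. It was obtained from mice dosed orally at the stated regimen, sid or bid, during the xenograft efficacy study.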

Homo sapiens [2] = species: Homo sapiens; experiment: Inhibition of PCTAIRE; settings: concentration not given here
Homo sapiens [3] = species: Homo sapiens; experiment: Inhibition of RSK at 1000 nM
[4] = Half life in rat at 5 mg/kg, iv and 10 mg/kg, po; type: ADME, organism-based; settings: in vivo
[5] = Metabolic stability in human liver microsomes assessed as extraction ratio; type: ADME, Microsome; settings: read-out: ERH
[6] = Clearance in dog; type: ADME, organism-based, Canis lupus familiaris; settings: in vivo
[7] = target: Mitogen-activated protein kinase 3 (Homo sapiens) (UniProt P27361); experiment: Inhibition of ERK1; settings: concentration not given here
Chain of Mitogen-activated protein kinase 3 (Homo sapiens) (P27361 whole entry): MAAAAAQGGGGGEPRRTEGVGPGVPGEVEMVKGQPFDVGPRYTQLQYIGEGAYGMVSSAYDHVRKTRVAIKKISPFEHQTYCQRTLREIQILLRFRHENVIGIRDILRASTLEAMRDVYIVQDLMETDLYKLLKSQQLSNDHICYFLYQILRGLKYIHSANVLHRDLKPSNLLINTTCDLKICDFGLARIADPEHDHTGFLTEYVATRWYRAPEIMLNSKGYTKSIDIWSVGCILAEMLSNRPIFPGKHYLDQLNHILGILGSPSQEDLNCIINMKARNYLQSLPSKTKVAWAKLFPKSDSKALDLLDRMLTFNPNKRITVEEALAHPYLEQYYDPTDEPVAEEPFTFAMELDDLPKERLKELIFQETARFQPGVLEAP

[8] = target: T1, Mitogen-activated protein kinase 1 (Homo sapiens, UniProt P28482); experiment: Inhibition of Erk2 at 1000 nM
T1 sequence (P28482 whole entry): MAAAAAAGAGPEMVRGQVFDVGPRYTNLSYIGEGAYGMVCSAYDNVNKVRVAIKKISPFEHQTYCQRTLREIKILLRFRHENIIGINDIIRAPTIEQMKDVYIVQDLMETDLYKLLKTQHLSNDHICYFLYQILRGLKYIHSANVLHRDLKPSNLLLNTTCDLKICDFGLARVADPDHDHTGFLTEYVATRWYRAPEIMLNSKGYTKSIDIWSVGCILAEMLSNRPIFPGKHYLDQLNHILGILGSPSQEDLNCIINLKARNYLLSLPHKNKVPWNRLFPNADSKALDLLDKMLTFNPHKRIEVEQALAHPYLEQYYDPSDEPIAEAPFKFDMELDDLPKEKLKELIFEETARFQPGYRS

[9] = Half life in dog; type: ADME, organism-based, Canis lupus familiaris; settings: in vivo
[10] = target: T2, Glycogen synthase kinase-3 beta (Homo sapiens, UniProt P49841)
Target sequence in this assay (P49841 whole entry): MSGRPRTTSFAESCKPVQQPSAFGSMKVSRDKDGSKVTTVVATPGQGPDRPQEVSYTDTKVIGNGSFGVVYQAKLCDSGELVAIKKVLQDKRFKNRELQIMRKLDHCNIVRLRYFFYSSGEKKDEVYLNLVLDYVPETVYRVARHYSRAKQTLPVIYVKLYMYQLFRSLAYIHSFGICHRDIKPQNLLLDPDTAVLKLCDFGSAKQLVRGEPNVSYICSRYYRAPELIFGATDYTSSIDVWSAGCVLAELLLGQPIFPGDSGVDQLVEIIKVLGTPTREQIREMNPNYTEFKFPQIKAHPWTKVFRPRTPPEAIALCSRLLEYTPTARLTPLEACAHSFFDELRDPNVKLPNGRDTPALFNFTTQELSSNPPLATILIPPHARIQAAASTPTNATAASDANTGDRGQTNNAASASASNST

Homo sapiens [11] = species: Homo sapiens; experiment: Inhibition of PKA at 1000 nM
[12] = target: T1, Mitogen-activated protein kinase 1; experiment: Inhibition of Erk2
[13] = Octanol/buffer partition coefficient, log D of the compound at pH 7.4; type: physicochemical
[14] = Antitumor activity against human M24 cells xenografted in mouse assessed as tumor growth inhibition at 7.5 mg/kg, po BID for 15 days; type: functional; settings: M24, 360 h, read-out: TGI
[15] = Antitumor activity against human M24 cells xenografted in mouse assessed as tumor growth inhibition at 3.75 mg/kg, po BID for 15 days; type: functional; settings: M24, 360 h, read-out: TGI
[16] = Oral bioavailability in dog; type: ADME, organism-based, Canis lupus familiaris; settings: in vivo
[17] = Efflux ratio of permeability from basolateral to apical side over apical to basolateral side in human Caco2 cells; type: ADME, cell-based; settings: Caco-2
[18] = Oral bioavailability in rat at 10 mg/kg; type: ADME, organism-based; settings: in vivo
[19] = target: T2, Glycogen synthase kinase-3 beta; experiment: Inhibition of GSK3beta at 1000 nM
Target sequence in this assay (P49841 whole entry, looked up): as the sequence (P49841 whole entry) above

HCT-116 [20] = experiment: Antitumor activity against human HCT116 cells xenografted in mouse assessed as tumor growth inhibition at 20 mg/kg, po BID for 15 days; type: functional; settings: HCT-116, 360 h, read-out: TGI
How it was run: (§2)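 HCT-116 colon carcinoma xenografts in mice. Compound given orally twice daily. Efficacy expressed as percent tumour growth inhibition (TGI).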

Mus musculus [21] = experiment: Free dug level in mouse xenografted with human M24 cells at 3.75 mg/kg, po BID for 15 days; type: ADME, organism-based; set-up: dose 3.75 mg/kg, route oral; settings: in vivo, 360 h
[22] = target: Serine/threonine-protein kinase MARK1 (Homo sapiens, UniProt Q9P0L2); experiment: Inhibition of MARK1
Chain of Serine/threonine-protein kinase MARK1 (Q9P0L2 whole entry): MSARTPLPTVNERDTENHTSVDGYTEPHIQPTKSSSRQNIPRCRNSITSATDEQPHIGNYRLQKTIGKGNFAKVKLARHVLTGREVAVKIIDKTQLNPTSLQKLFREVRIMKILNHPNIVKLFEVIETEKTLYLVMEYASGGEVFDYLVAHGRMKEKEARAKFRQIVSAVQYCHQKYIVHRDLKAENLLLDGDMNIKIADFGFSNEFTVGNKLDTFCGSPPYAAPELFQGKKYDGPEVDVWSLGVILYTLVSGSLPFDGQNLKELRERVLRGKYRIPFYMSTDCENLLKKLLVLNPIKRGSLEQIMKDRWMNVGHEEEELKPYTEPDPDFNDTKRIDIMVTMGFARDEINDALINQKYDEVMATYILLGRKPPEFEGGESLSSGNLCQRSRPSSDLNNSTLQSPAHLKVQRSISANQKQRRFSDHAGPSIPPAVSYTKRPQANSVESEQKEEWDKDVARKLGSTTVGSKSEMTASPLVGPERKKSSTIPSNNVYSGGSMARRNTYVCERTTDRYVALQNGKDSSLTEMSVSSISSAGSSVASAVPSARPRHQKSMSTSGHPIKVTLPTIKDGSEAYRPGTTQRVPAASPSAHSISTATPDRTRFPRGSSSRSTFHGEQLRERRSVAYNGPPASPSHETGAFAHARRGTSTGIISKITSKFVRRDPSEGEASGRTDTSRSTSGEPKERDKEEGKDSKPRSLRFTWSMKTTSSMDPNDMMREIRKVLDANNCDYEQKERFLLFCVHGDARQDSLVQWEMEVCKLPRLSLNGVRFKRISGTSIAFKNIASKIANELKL

[23] = target: AMP-activated protein kinase, AMPK (Homo sapiens) (UniProt P54646+O43741+P54619+Q9UGJ0+Q9Y478+Q13131+Q9UGI9); experiment: Inhibition of AMPK at 1000 nM; type: protein-complex assay
HCT-116 [24] = experiment: Antitumor activity against human HCT116 cells xenografted in mouse assessed as tumor growth inhibition at 12.5 mg/kg, po BID for 15 days; type: functional; settings: HCT-116, 360 h, read-out: TGI; how it was run: as §2
[25] = target: T3, Serine/threonine-protein kinase D3 (Homo sapiens) (UniProt O94806); experiment: Inhibition of PKD3; settings: concentration not given here
T3 sequence (whole entry): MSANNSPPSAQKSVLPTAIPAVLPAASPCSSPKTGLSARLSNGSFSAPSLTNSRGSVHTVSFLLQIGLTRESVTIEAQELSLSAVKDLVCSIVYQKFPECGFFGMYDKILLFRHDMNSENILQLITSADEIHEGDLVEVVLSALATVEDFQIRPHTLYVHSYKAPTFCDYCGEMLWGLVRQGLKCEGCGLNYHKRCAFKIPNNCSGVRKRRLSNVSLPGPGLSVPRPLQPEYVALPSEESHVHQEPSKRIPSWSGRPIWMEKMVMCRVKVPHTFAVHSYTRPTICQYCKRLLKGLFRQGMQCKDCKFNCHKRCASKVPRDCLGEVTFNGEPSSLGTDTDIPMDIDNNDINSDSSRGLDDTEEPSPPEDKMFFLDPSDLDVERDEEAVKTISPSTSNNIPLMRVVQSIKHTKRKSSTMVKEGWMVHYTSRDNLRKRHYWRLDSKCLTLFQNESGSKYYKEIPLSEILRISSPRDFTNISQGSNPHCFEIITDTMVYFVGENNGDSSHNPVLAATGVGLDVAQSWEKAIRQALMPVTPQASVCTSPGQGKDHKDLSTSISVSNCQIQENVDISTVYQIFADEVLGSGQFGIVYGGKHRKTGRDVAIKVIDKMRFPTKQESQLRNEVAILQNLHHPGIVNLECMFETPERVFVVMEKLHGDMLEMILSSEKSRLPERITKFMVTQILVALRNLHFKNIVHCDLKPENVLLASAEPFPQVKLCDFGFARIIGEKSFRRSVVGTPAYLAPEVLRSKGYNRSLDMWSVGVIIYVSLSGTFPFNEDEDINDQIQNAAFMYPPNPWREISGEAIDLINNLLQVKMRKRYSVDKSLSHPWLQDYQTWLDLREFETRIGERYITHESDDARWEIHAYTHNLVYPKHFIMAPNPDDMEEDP

[26] = Antitumor activity against human M24 cells xenografted in mouse assessed as tumor growth inhibition at 15 mg/kg, po BID for 15 days; type: functional; settings: M24, 360 h, read-out: TGI
[27] = target: Cyclin-dependent kinase 2 (Homo sapiens, UniProt P24941)
Mus musculus [28] = experiment: Free dug level in mouse xenografted with human M24 cells at 7.5 mg/kg, po BID for 15 days; type: ADME, organism-based; set-up: dose 7.5 mg/kg, route oral; settings: in vivo, 360 h; how it was run: as §1
[29] = target: Serine/threonine-protein kinase PAK 4 (Homo sapiens, UniProt O96013); experiment: Inhibition of PAK4-mediated GEF-H1 phosphorylation at Ser810 by cell based assay; settings: read-out: EC50
Chain of Serine/threonine-protein kinase PAK 4 (O96013 whole entry): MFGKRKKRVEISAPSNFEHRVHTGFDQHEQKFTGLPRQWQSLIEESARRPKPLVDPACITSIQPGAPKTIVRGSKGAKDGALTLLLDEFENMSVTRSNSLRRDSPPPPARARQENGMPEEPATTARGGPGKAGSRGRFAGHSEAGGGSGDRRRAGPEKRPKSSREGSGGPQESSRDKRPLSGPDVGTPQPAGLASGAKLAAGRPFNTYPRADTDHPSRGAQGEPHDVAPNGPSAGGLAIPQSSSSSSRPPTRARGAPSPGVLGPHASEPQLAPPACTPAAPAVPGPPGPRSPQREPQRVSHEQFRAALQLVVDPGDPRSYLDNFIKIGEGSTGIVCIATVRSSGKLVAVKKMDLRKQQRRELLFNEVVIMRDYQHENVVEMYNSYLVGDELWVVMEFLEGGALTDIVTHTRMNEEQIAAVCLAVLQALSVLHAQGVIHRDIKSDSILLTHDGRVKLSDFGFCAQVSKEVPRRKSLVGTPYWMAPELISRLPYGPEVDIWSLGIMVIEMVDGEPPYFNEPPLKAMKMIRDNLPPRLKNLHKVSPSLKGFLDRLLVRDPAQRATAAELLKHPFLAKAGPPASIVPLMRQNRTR

[30] = Clearance in rat at 5 mg/kg, iv and 10 mg/kg, po; type: ADME, organism-based; settings: in vivo
[31] = Volume of distribution at steady state in rat at 5 mg/kg, iv and 10 mg/kg, po; type: ADME, organism-based; settings: in vivo, read-out: Vdss

For `CN(C)C[C@@H](OC(=O)N1Cc2c(NC(=O)C(C)(C)C)n[nH]c2C1(C)C)c1ccccc1`, the “Drug uptake(free)” value (Mus musculus [1]) was 50.5 nM, the inhibition (Homo sapiens [2]) was > 40% and the inhibition (Homo sapiens [3]) was > 70%. The half-life [4] was 0.8 h, the hepatic extraction ratio [5] was 0.44 and the clearance [6] was 12 mL/min/kg. For the same molecule, the inhibition [7] was > 40%, the inhibition [8] was > 70% and the half-life [9] was 2.2 h. For the same molecule, the IC50 [10] was 227 nM, the inhibition (Homo sapiens [11]) was > 70% and the IC50 [12] was 170 nM. For the same molecule, the logD [13] was 2.52, the inhibition in vivo at 7.5 mg/kg [14] was 61% and the inhibition in vivo at 3.75 mg/kg [15] was 41%. For the same molecule, the bioavailability [16] was 20%, the efflux ratio [17] was 9.9 and the bioavailability [18] was 15%. For the same molecule, the inhibition [19] was > 70%, the inhibition in vivo at 20 mg/kg (HCT-116 [20]) was 52% and the “Drug uptake(free)” value (Mus musculus [21]) was 5.3 nM. For the same molecule, the IC50 [22] was 115 nM, the inhibition [23] was > 70% and the inhibition in vivo at 12.5 mg/kg (HCT-116 [24]) was 37%. For the same molecule, the inhibition [25] was > 40%, the inhibition in vivo at 15 mg/kg [26] was 68% and the IC50 [27] was 450 nM. The “Drug uptake(free)” value (Mus musculus [28]) was 28.3 nM, the EC50 [29] was 4 nM and the clearance [30] was 52 mL/min/kg. The Vd [31] was 2.8 L/kg.
